ABCB6 inh 2: inhibitors of human ABC transporter ABCB6; Q9NP58; K562-ABCB6 porphyrin accumulation, flow cytometry, 1 h; active compounds read low; fluorescence ratio to DMSO, % at 10 µM; hit rate 0.19% among 360,000;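 active means fluorescence ratio to DMSO below 75%, the collection mean minus 3 SD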;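 further: signal is porphyrin accumulated inside mitochondria; 100% equals median channel fluorescence of DMSO control wells; lower ratio means ABCB6 inhibition with less porphyrin fluorescence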
Target sequence (Q9NP58 whole entry, looked up): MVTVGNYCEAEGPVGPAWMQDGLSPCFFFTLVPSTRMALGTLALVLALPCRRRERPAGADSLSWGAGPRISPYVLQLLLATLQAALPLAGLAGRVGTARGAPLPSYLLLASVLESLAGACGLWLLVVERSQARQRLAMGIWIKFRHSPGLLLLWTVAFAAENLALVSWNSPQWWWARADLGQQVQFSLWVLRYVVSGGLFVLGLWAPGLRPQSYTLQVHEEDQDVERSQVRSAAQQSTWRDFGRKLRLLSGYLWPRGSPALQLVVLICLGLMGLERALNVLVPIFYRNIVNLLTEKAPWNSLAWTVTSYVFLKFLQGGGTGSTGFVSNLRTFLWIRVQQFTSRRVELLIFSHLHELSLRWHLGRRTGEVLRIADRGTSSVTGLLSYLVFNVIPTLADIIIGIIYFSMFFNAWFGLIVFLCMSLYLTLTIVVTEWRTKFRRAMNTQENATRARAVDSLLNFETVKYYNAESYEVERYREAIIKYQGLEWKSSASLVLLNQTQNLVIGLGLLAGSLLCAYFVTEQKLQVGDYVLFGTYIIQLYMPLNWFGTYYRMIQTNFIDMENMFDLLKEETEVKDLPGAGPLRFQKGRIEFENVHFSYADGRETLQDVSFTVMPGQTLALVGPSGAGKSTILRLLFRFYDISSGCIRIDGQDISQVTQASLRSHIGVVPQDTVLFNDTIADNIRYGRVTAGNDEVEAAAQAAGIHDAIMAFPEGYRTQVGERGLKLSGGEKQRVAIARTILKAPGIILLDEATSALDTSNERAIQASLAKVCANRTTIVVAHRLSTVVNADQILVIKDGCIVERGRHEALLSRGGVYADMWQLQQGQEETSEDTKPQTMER
iPSC survival up: enhancers of human iPSC single-cell survival. hiPSC single-cell survival, ATPlite luminescence; 100% = ROCK inhibitor wells, 0% = DMSO. survival enhancement, % at 20 µM. hit rate 0.044% among 360,000; in the data active means survival enhancement above about 18%;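 further: cells exposed to compounds for 16 hours before the ATP read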
FAS-TE inh: blocks the thioesterase domain of human fatty acid synthase | recombinant FAS-TE, OMFH fluorogenic substrate, fluorescence endpoint | inhibition, % at 15 µM | hit rate 0.67% among 360,000;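 active means compounds whose normalised, plate-corrected inhibition of enzyme fluorescence in the single-dose primary screen is 50% or more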;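 further: 0% = DMSO with enzyme and 100% = substrate without enzyme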
SENP1 inh: SENP1 (human) catalytic domain inhibition. Q9P0U3. recombinant SENP1 catalytic domain, CyPet-SUMO1-YPet FRET cleavage. inhibition, % at 10 µM. hit rate 0.21% among 360,000. AID 624204;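 active means inhibition at least 30% at 10 µM, raw YFP signal under a set limit, fluorescence ratio 0.5 to 1.5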;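 further: 0% = enzyme with DMSO and 100% = no enzyme wells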
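Material – human SENP1 catalytic domain · Input – SENP1 enzyme, 20 pM final · Compound dosing – single concentration of 10 µM compound, 0.5% DMSO final · Timing – enzyme reaction for 50 min at room temperature, dark · Measured by – FRET fluorescence in CFP and YFP emission channels · Control set – no-enzyme wells low, DMSO-plus-enzyme wells high control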
FAS-TE inh conf: FAS thioesterase (human) inhibition, confirmation; shares compounds with FAS-TE inh; recombinant FAS-TE, OMFH fluorogenic substrate, fluorescence; inhibition, % at 15 µM; hit rate 45% among 2,300; AID 624325;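 active means compounds inhibiting the enzyme by at least 50% at 15 µM in any one of the replicates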;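 further: 0% = enzyme with DMSO only and 100% = wells lacking enzyme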
An asterisk follows results filed as active; x = not tested or not shown. An excerpt weighted towards active compounds, which were near 1.1% of everything screened.

SMILES	ABCB6 inh 2	iPSC survival up	FAS-TE inh	SENP1 inh	FAS-TE inh conf
COC(=O)C1=C(C(=O)OC)[C@@H]2N(Cc3ccccc3)c3ccccc3[C@@]23C[C@@H](C(=O)OC)N(C(=O)c2cc(C)oc2C)C3=N1	102	-3	59*	2	15
CN(C)c1cc(-c2ccc(Cl)c(Cl)c2)oc(=O)c1Cl	98	-1	3	-16	x
O=C(NC1CCCC1)C(c1ccccn1)N(C(=O)c1csnn1)c1ccccc1Br (stereo not drawn)	98	0	-8	2	x
Cc1cc(C)c(CN2CCN(CCCn3ccc(NC(=O)OCc4ccccc4)nc3=O)CC2)c(C)c1	96	-2	-2	-2	x
N#C/C(=C\c1c(N2CCN(c3ccccc3)CC2)nc2ccccn2c1=O)S(=O)(=O)c1ccccc1	95	0	71*	-37	9
O=C(OCC(=O)N1CCN(c2ccccc2)CC1)c1cccc([N+](=O)[O-])c1	95	0	54*	0	57*
O=C(CSc1nc2cc([N+](=O)[O-])ccc2n1-c1ccccc1)NCc1ccc2c(c1)OCO2	100	0	52*	2	36
CCOc1ccc(N2C(=O)C(C)CNC2=S)cc1 (stereo not drawn)	96	0	-2	0	x
Clc1nssc1=Nc1ccc(Br)cc1	95	-1	-5	1	x
COC(=O)c1cc(S(=O)(=O)N2c3ccccc3CC2C)cn1C (stereo not drawn)	98	0	-2	-2	x
COc1cc(C(=O)N/N=C/c2coc3ccc(Cl)cc3c2=O)ccc1O	91	0	59*	-6	66*
CCCN(CC(=O)Nc1cc(Cl)cc(Cl)c1)CC(=O)Nc1ccc(F)c(F)c1F	96	-1	51*	1	34
Cc1ccc(F)c(CNC(=O)C2CCC(=O)N(CCCN3CCCC3=O)C2)c1F (stereo not drawn)	101	0	-7	-2	x
COc1ccc(OC)c(CCNC(=O)c2cccc(NC3=NC4CS(=O)(=O)CC4S3)c2)c1 (stereo not drawn)	91	1	-8	-1	x
O=C(CCc1ccccc1)OCC(=O)c1cccc([N+](=O)[O-])c1	93	0	56*	3	57*
C=CCNC(=S)/N=c1/ccccn1CCC	96	0	-3	-1	x
Cc1ccc2cc3cc(C(=O)N4CC(C)CC(C)C4)oc3nc2c1 (stereo not drawn)	85	-2	82*	-5	42
Cn1c(=O)c2c3c(sc2n2c(SCC(N)=O)nnc12)CC(C(C)(C)C)CC3 (stereo not drawn)	98	1	56*	-2	41
CC(C1SC(=S)NC1=O)C1SC(=S)NC1=O (stereo not drawn)	102	3	-2	-25	x
COc1ccc(Cn2c(C(F)(F)F)ccc(C(N)=O)c2=O)cc1	96	0	3	-1	x
Cc1ccc2cc3cc(C(=O)N4CCCCC4C)oc3nc2c1 (stereo not drawn)	88	-2	84*	0	61*
O=C(c1cc2cc3ccc(Cl)cc3nc2o1)N1CCCCCC1	90	-1	62*	-1	41*
COc1ccc(S(=O)(=O)N(C)C[C@H]2OCCCC[C@H](C)Oc3ccc(NC(=O)Nc4ccc(F)cc4)cc3C(=O)N([C@H](C)CO)C[C@H]2C)cc1	99	-2	32	1	x
O=C(COC(=O)c1cccc([N+](=O)[O-])c1)NC1CCCC1	98	0	61*	3	68*
CC(CCc1ccccc1)NC(=O)c1cccc([N+](=O)[O-])c1 (stereo not drawn)	97	2	62*	1	70*
SMILES	ABCB6 inh 2	iPSC survival up	FAS-TE inh	SENP1 inh	FAS-TE inh conf
COC(=O)c1cc(C(=O)OCC(=O)NC2CCCC2)cc([N+](=O)[O-])c1	98	0	61*	0	64*
Cc1ccc(NC(=O)CSc2nc3nn(-c4ccccc4)c(=O)c-3c3n2CCCCC3)cc1F	98	0	74*	0	31
Cc1nn(Cc2ccc(F)cc2)c2sc(C(=O)Nc3ccc(N4CCOCC4)cc3N3CCOCC3)cc12	91	-1	52*	3	26
O=C(Nc1ccc2c(c1)OCCO2)C(c1cc2ccccc2o1)N1CCN(c2ccc(C(F)(F)F)cn2)CC1 (stereo not drawn)	102	-1	55*	2	18
COc1ccc(N2CSC3=C(C#N)C(c4cc(OC)c(OC)cc4OC)CC(=O)N3C2)c(OC)c1 (stereo not drawn)	102	-3	-8	-126	x
CCN1C(=O)[C@@H]2[C@@H](c3ccc(-c4ccc(OC)cc4)cc3)N3CCCC[C@@]3(C(=O)OC)[C@@H]2C1=O	98	-2	18	-6	x
COc1ccc(N2CCN(C(=O)c3cc(S(=O)(=O)N4CCCCCC4)ccc3OC)CC2)cc1	100	0	17	0	x
CCc1ccc(NC(=O)COC(=O)c2nc3nc(C)cc(C)n3n2)cc1	94	4	-3	-1	x
CC[C@@]12C(=O)N(c3cccc(Br)c3)C(=O)N1[C@H](c1ccc(Cl)cc1)[C@@H]1C(=O)N(C3CCCCC3)C(=O)[C@@H]12	101	4	87*	2	19
COc1ccc(/C=C(\NC(=O)c2ccc([N+](=O)[O-])cc2)C(=O)N2CCOCC2)cc1	96	0	82*	1	87*
O=C(N/N=C/c1coc2ccc(Cl)cc2c1=O)c1ccncc1	100	0	25	-1	x
COC(=O)c1ccccc1-c1ccc(/C=N/NC(N)=O)o1	90	0	-5	-1	x
CCOC1=C2[C@H](c3ccc(Cl)cc3)N(S(=O)(=O)c3ccc(C)cc3)C[C@H]2n2c(=O)n(-c3ccccc3)c(=O)n2C1	98	-1	56*	1	13
O=S(=O)(Nc1ccc(-c2csc(-c3ccccc3)n2)cc1)c1ccccc1	97	0	59*	0	44*
COc1cccc2oc3cc(C#CC4(O)CCCCC4)ccc3c(=O)c12	93	-3	0	-4	x
Cc1coc(C)c1C(=O)Nc1ccc2ccccc2c1	100	0	-3	0	x
COC(=O)[C@@]1(C)[C@H]2C(=O)N(C)C(=O)[C@H]2[C@H]2CN=C(SCc3ccc(Cl)cc3)N21	100	0	-4	1	x
COC(=O)C1=C(C(=O)OC)[C@@H]2N(Cc3ccccc3)c3ccccc3[C@@]23C[C@@H](C(=O)OC)N(C(=O)CC(C)C)C3=N1	97	-2	77*	1	28
COc1ccc(Cc2nc3c4c(ncn3n2)Oc2ccc3ccccc3c2C4c2ccc(OC)c(OC)c2)cc1 (stereo not drawn)	98	2	59*	0	19
O=C(COC(=O)c1cc([N+](=O)[O-])ccc1N1CCOCC1)NC1CCCCC1	98	0	92*	1	91*
O=C(N/C(=C/c1ccccc1)C(=O)N1CCOCC1)c1ccc([N+](=O)[O-])cc1	102	-1	53*	2	47*
O=C1N/C(=N/O)S/C1=C/c1cccc([N+](=O)[O-])c1	98	-1	0	1	x
COc1cc(C(=O)Oc2ccccc2/C=N/NC(=O)c2ccc(Cl)cc2)cc(OC)c1OC	94	-2	54*	-5	22

Bioassay records as filed in PubChem.
